Reference: ChEMBL document CHEMBL1123566, “Synthesis and cardiac electrophysiological activity of 2- and 3-[(substituted phenyl)alkyl]quinuclidines. Structure-activity relationships” (1987)
Where “and” joins values, the source holds several entries; their conditions need not be identical. Equal entries are not always repeated.

What was measured:
Canis familiaris [1] = species: Canis familiaris; assay: In vitro electrophysiological evaluation in canine cardiac ventricular muscle reported as maximum % change for functional refractory period (FRP) at 0.1-100 uM concentration range; concentration at which it occurred is 100 uM; parameters: species or system Canis lupus familiaris, Muscle tissue
Outline: (§1)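 Canine right ventricle and papillary muscle strips in oxygenated Tyrode's solution, fitted with stimulating and recording electrodes. The extra-stimulus conduction-interval method was adapted for in vitro use. FRP and CT were read from a conduction-interval curve before and after various compound concentrations, and expressed as percent change from control. Compounds were taken from 10 mM deionized-water stock into Tyrode's. Each strip was used once as its own control.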

Canis familiaris [2] = species: Canis familiaris; assay: (§2) In vitro electrophysiological evaluation in canine cardiac occurred is 100 uM; assay type: functional; conditions: Canis lupus familiaris; Heart
Canis familiaris [3] = species: Canis familiaris; assay: In vitro electrophysiological evaluation in canine cardiac ventricular muscle reported as maximum % change for conduction time(CT) at 0.1-100 uM concentration range; Minimal (<10% decrease or increase in CT).; assay type: functional, Canis lupus familiaris, Muscle tissue; outline: as §1
Canis familiaris [4] = species: Canis familiaris; assay: In vitro electrophysiological evaluation in canine cardiac Purkinje fibres reported as % change for action potential duration at a concentration of 10 uM; assay type: functional, Canis lupus familiaris, Purkinje fiber
Outline: (§3)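 Canine cardiac Purkinje fibres, intracellular microelectrode recording, paced at a basic cycle length of 1 s. APD95 and Vmax read simultaneously. Compound: 10 mM stock in deionized water, diluted into Tyrode's solution, tested over the stated concentration range. Each fibre used once as its own control. Result is % change from control, given at 10 µM or as the maximum with its concentration. M = <10% decrease or an increase in Vmax.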

Canis familiaris [5] = species: Canis familiaris; assay: In vitro electrophysiological evaluation in canine cardiac Purkinje fibres reported as percent change Vmax at 10 uM at concentration range of 0.1-100 uM; Minimal (<10% decrease or increase in V max).; assay type: functional, organism-based; conditions: Canis lupus familiaris, Purkinje fiber; outline: as §3
Canis familiaris [6] = species: Canis familiaris; assay: In vitro electrophysiological evaluation in canine cardiac ventricular muscle reported as % change for the functional refractory period (FRP) at 10 uM at concentration range of 0.1-100 uM; parameters: species or system Canis lupus familiaris, Muscle tissue; outline: as §1
Canis familiaris [7] = species: Canis familiaris; assay: In vitro electrophysiological evaluation in canine cardiac ventricular muscle reported as maximum % change for conduction time(CT) at 0.1-100 uM concentration range; concentration at which it occurred is 100 uM; assay type: functional, Canis lupus familiaris, Muscle tissue; outline: as §1
Canis familiaris [8] = species: Canis familiaris; assay: (§4) In vitro electrophysiological activity in canine cardiac occurred is 100 uM; assay type: functional, Canis lupus familiaris, Heart
Canis familiaris [9] = species: Canis familiaris; assay: as §4; assay type: functional, Canis lupus familiaris, Heart; remark: listed apart in the source
Canis familiaris [10] = species: Canis familiaris; assay: as §2; assay type: functional; conditions: Canis lupus familiaris; Heart; remark: listed apart in the source
Canis familiaris [11] = species: Canis familiaris; assay: In vitro electrophysiological evaluation in canine cardiac Purkinje fibres reported as percent change Vmax at 10 uM at concentration range of 1-100 uM; Minimal (<10% decrease or increase in V max).; assay type: functional; conditions: Canis lupus familiaris, Purkinje fiber; outline: as §3
Canis familiaris [12] = species: Canis familiaris; assay: In vitro electrophysiological evaluation in canine cardiac Purkinje fibres reported as % change for action potential duration at 10 uM at 1-100 uM concentration range; assay type: functional, Canis lupus familiaris, Purkinje fiber; outline: as §3
Canis familiaris [13] = species: Canis familiaris; assay: In vitro electrophysiological evaluation in canine cardiac ventricular muscle reported as maximum % change for functional refractory period (FRP) at 0.1-100 uM concentration range; concentration at which it occurred is 10 uM; parameters: species or system Canis lupus familiaris, Muscle tissue; outline: as §1
Canis familiaris [14] = species: Canis familiaris; assay: In vitro electrophysiological evaluation in canine cardiac ventricular muscle reported as % change for conduction time(CT) at 10 uM at 0.1-100 uM concentration range; Minimal (<10% decrease or increase in CT).; assay type: functional, Canis lupus familiaris, Muscle tissue
Canis familiaris [15] = species: Canis familiaris; assay: In vitro electrophysiological evaluation in canine cardiac ventricular muscle reported as maximum % change for functional refractory period (FRP) at 0.1-100 uM concentration range; concentration at which it occurred is 1 uM; parameters: species or system Canis lupus familiaris, Muscle tissue; outline: as §1

With `Cl.O=C(CCC1C(=O)C2CCN1CC2)c1ccc(Cl)c([N+](=O)[O-])c1` (stereo not given) the FRP (Canis familiaris [1]) was 44%, the Vmax (Canis familiaris [2]) was -37% and -42% and the CT (Canis familiaris [3]) was under 10%. The APD95 (Canis familiaris [4]) was 4% and 3%, the Vmax (Canis familiaris [5]) was under 10% and the FRP (Canis familiaris [6]) was 21% and 14% and 26%. The CT (Canis familiaris [7]) was 14% and 21%, the APD95 (Canis familiaris [8]) was 11% and the APD95 (Canis familiaris [9]) was 4% and -11%. For the same molecule, the Vmax (Canis familiaris [10]) was -13%, the Vmax (Canis familiaris [11]) was under 10% and the APD95 (Canis familiaris [12]) was 1%. For the same molecule, the FRP (Canis familiaris [13]) was 21%, the CT (Canis familiaris [14]) was under 10% and the FRP (Canis familiaris [15]) was 14%.
